For 22 compounds, Ki results are on record in ChEMBL document CHEMBL1131219, “Inhibition of human alcohol dehydrogenases by formamides” (J Med Chem, 1998).

Usually Ki stands for a dissociation constant, usually derived from enzyme kinetics or from competition with a known ligand. The low end stands for tighter binding, the high end for weaker binding.

Each structure is given as a SMILES string.

The target in assay [1] is T1, All-trans-retinol dehydrogenase [NAD(+)] ADH7 (Homo sapiens, UniProt P40394). The assay can be described thus: Inhibition of human alcohol dehydrogenase sigma activity. The procedure, abridged:
(§1)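 Purified human isozyme in 46 mM sodium phosphate with 0.25 mM EDTA, pH 7.0, 25 °C. The varied substrate (ethanol, acetaldehyde or cyclohexanone) was chosen per enzyme, with coenzyme fixed at 0.2 mM NADH or 2.0 mM NAD+. Inhibitor varied over at least a 3-fold range, 20–25 conditions in duplicate.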

Assay [2] addresses All-trans-retinol dehydrogenase [NAD(+)] ADH1B (Homo sapiens, UniProt P00325). Kind of assay: Inhibition of human alcohol dehydrogenase beta 1 activity. The procedure, abridged: as §1
In a further assay the target is Alcohol dehydrogenase 1A (Homo sapiens, UniProt P07327). The assay can be described thus: Inhibition of human alcohol dehydrogenase alpha activity. The method in brief: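 Purified human α isozyme. Buffer was 46 mM sodium phosphate with 0.25 mM EDTA, pH 7.0, 25 °C; runs were also done in 33 mM phosphate/EDTA, pH 8.0. NADH 0.2 mM or NAD+ 2.0 mM held fixed. NADH change followed at 340 nm.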
Chain of Alcohol dehydrogenase 1A (P07327 whole entry): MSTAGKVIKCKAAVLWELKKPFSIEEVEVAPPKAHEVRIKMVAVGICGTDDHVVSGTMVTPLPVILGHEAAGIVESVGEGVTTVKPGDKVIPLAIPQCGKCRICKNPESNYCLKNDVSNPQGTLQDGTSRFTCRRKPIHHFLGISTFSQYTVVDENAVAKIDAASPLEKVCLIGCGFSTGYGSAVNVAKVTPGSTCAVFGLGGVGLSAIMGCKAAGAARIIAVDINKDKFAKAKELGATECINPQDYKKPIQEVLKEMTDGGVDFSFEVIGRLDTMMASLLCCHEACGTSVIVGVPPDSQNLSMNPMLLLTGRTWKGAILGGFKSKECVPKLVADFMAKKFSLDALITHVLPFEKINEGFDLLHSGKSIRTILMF

The target in assay [3] is All-trans-retinol dehydrogenase [NAD(+)] ADH4 (Homo sapiens, UniProt P08319). The assay can be described thus: Inhibition of human alcohol dehydrogenase pi activity. The method in brief:
as §1

The next assay concerns the target Alcohol dehydrogenase 1C (Homo sapiens, UniProt P00326). Kind of assay: Inhibition of human alcohol dehydrogenase gamma2 activity. The method in brief: as §1
In a further assay the target is Alcohol dehydrogenase (Equus caballus, UniProt P00327+P00328). Kind of assay: Inhibition of horse liver alcohol dehydrogenase activity.
The target of assay [4] is T1, All-trans-retinol dehydrogenase [NAD(+)] ADH7. Kind of assay: Inhibitory activity against human alcohol dehydrogenase sigma. The procedure, abridged: as §1

T1 sequence (P40394 whole entry): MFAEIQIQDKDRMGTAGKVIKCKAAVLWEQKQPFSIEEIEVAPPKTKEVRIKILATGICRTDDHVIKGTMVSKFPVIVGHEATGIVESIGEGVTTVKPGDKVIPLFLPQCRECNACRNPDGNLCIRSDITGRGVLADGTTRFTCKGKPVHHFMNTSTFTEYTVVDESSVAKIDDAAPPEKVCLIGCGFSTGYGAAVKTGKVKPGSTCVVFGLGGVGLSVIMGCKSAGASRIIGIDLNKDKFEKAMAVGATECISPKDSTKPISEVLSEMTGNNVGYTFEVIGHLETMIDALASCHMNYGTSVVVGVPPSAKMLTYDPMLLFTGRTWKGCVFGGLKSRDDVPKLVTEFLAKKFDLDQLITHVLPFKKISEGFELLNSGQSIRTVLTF
Chain of All-trans-retinol dehydrogenase [NAD(+)] ADH1B (P00325 whole entry): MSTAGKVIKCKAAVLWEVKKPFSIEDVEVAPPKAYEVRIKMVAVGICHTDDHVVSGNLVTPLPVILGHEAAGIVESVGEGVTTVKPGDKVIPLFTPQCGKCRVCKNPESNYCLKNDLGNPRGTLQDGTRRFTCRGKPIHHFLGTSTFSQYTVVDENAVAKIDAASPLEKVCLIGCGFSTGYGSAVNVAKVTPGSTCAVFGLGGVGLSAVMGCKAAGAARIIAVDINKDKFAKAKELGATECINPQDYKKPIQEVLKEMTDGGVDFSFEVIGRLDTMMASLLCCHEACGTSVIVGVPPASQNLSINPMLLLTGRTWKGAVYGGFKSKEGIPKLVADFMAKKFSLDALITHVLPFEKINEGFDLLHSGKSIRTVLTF
Chain of Alcohol dehydrogenase 1C (P00326 whole entry): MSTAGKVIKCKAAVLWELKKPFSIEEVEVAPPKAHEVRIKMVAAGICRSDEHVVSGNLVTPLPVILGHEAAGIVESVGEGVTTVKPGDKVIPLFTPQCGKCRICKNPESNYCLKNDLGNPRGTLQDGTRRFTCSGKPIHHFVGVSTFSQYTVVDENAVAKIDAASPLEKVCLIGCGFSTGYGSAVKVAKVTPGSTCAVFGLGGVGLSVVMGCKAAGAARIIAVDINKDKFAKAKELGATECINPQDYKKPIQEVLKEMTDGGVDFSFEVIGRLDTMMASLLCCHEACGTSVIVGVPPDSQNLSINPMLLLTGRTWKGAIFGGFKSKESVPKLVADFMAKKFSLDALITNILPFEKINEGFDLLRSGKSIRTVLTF
Chain of All-trans-retinol dehydrogenase [NAD(+)] ADH4 (P08319 whole entry): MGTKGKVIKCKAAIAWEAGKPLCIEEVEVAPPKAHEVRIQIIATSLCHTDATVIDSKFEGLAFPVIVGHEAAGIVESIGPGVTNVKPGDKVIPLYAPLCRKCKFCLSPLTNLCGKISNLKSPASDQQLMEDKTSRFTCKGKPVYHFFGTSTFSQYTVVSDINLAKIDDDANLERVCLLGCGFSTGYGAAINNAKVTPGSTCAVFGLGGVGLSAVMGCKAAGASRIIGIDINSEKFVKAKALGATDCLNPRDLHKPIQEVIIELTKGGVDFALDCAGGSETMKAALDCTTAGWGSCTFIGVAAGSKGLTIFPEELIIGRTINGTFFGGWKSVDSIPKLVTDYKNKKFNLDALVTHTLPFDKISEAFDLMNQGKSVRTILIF

On to `O=CNCC1CCCCC1`, for which the Ki in assay [1] was 47 µM; in assay [2] it was 1 µM; on Alcohol dehydrogenase 1A, 3.6 µM; in assay [3], 7.1 µM; on Alcohol dehydrogenase 1C, 5.8 µM; on Alcohol dehydrogenase, 12 µM.
As to `O=CN(C1CCCCC1)C1CC1`, the Ki in assay [1] is 640 µM; in assay [2], 250 µM; at Alcohol dehydrogenase 1A it was 5.9 µM; on Alcohol dehydrogenase 1C, 120 µM; at Alcohol dehydrogenase, 440 µM.
On to `CCCN(C=O)C1CCCCC1`, for which the Ki turned out to be 4000 µM in assay [2], 14 µM on Alcohol dehydrogenase 1A, 160 µM on Alcohol dehydrogenase 1C and 5200 µM at Alcohol dehydrogenase.
In the case of `O=CNC1CCCC1`, the inhibitory constant (Ki) is 28 µM in assay [1]; 7.3 µM in assay [2]; 3.9 µM on Alcohol dehydrogenase 1A; 150 µM in assay [3]; 13 µM on Alcohol dehydrogenase 1C; 7.6 µM at Alcohol dehydrogenase.
`CC(C)NC=O`: the Ki in assay [1] was determined as 210 µM; in assay [2], 19 µM; at Alcohol dehydrogenase 1A it was 22 µM; in assay [3], 1900 µM; on Alcohol dehydrogenase 1C it was 15 µM; at Alcohol dehydrogenase, 2.6 µM.
Turning to `O=CN(C1CCC1)C1CCC1`, the Ki in assay [1] is 1800 µM; in assay [2], 4900 µM; at Alcohol dehydrogenase 1A, 1.8 µM; in assay [3], 280 µM; at Alcohol dehydrogenase 1C it was 19 µM; on Alcohol dehydrogenase it was 7200 µM.
In the case of `CCCNC=O`, the Ki in assay [1] turned out to be 21 µM; in assay [2] it was 5.5 µM; on Alcohol dehydrogenase 1A it was 5.6 µM; in assay [3], 300 µM; at Alcohol dehydrogenase 1C, 120 µM; at Alcohol dehydrogenase it was 10 µM.
As to `CC(C)CNC=O`, the Ki came to 180 µM in assay [1]; 26 µM in assay [2]; 5.5 µM on Alcohol dehydrogenase 1A; 340 µM in assay [3]; 54 µM at Alcohol dehydrogenase 1C; 13 µM at Alcohol dehydrogenase.
`CCCN(C=O)C1CCCC1`: the Ki stood at 1700 µM in assay [1]; 2800 µM in assay [2]; 4.5 µM on Alcohol dehydrogenase 1A; 191 µM in assay [3]; 21 µM at Alcohol dehydrogenase 1C; 1900 µM on Alcohol dehydrogenase.
As for `CC(C)N(C=O)C1CCCCC1`, the Ki in assay [1] was 1300 µM; in assay [2] it was 46 µM; at Alcohol dehydrogenase 1A, 24 µM; in assay [3] it was 150 µM; on Alcohol dehydrogenase 1C, 83 µM; at Alcohol dehydrogenase it was 470 µM.
Turning to `CCCCNC=O`, the Ki turned out to be 30 µM in assay [1]; 11 µM in assay [2]; 7.2 µM at Alcohol dehydrogenase 1A; 110 µM in assay [3]; 100 µM on Alcohol dehydrogenase 1C; 16 µM at Alcohol dehydrogenase.
Regarding `CCN(C=O)C1CCCCC1`, the Ki in assay [2] was 1500 µM; on Alcohol dehydrogenase 1A, 4.5 µM; at Alcohol dehydrogenase 1C, 33 µM; on Alcohol dehydrogenase, 1400 µM.
As to `O=CN(C1CCCC1)C1CC1`, the inhibition constant Ki in assay [1] came out at 930 µM; in assay [2], 4600 µM; on Alcohol dehydrogenase 1A, 0.88 µM; in assay [3], 96 µM; on Alcohol dehydrogenase 1C, 4.6 µM; at Alcohol dehydrogenase, 110 µM.
Consider `CN(C=O)C1CCCCC1`, for which the inhibition constant (Ki) in assay [1] was 4900 µM; in assay [2] it was 920 µM; on Alcohol dehydrogenase 1A it was 5.5 µM; in assay [3] it was 120 µM; on Alcohol dehydrogenase 1C, 40 µM; at Alcohol dehydrogenase, 600 µM.
Regarding `CCCCCCCN(C=O)C1CC1`, the Ki in assay [1] is 960 µM; in assay [2] it was 1900 µM; on Alcohol dehydrogenase 1A, 1.9 µM; in assay [3] it was 31 µM; at Alcohol dehydrogenase 1C, 2.1 µM; on Alcohol dehydrogenase, 1100 µM.
As to `O=CN(C1CCCC1)C1CCCC1`, the Ki in assay [2] worked out at 1600 µM; on Alcohol dehydrogenase 1A, 7.4 µM; on Alcohol dehydrogenase 1C, 1000 µM; at Alcohol dehydrogenase it was 2600 µM.
Regarding `CCCCCCC(C)NC=O` (centres undefined), the inhibition constant (Ki) was found to be 100 µM in assay [1]; 1.7 µM in assay [2]; 7 µM at Alcohol dehydrogenase 1A; 40 µM in assay [3]; 0.41 µM at Alcohol dehydrogenase 1C; 5.4 µM on Alcohol dehydrogenase.
`O=CNC1CCC1`: the Ki in assay [2] came to 2.9 µM; at Alcohol dehydrogenase 1A it was 3.8 µM; in assay [3], 450 µM; on Alcohol dehydrogenase 1C, 45 µM; in assay [4], 54 µM; on Alcohol dehydrogenase it was 1.7 µM.
Regarding `O=CNC1CC1`, the inhibition constant Ki was 300 µM in assay [1]; 6.4 µM in assay [2]; 33 µM at Alcohol dehydrogenase 1A; 5200 µM in assay [3]; 700 µM on Alcohol dehydrogenase 1C; 100 µM at Alcohol dehydrogenase.
With `O=CN(C1CCCC1)C1CCC1` [CYCLOBUTYL(CYCLOPENTYL)FORMAMIDE], the inhibition constant Ki amounted to 1100 µM in assay [1]; 10000 µM in assay [2]; 0.36 µM on Alcohol dehydrogenase 1A; 360 µM in assay [3]; 47 µM at Alcohol dehydrogenase 1C; 8600 µM at Alcohol dehydrogenase.
As to `O=CNC1CCCCC1` [CYCLOHEXYLFORMAMIDE], the Ki in assay [1] worked out at 380 µM; in assay [2], 3.4 µM; at Alcohol dehydrogenase 1A, 2.3 µM; in assay [3], 84 µM; at Alcohol dehydrogenase 1C it was 5.2 µM.
With `CCCCCCCNC=O` [HEPTYLFORMAMIDE], the Ki stood at 0.74 µM in assay [1]; 0.33 µM in assay [2]; 3.6 µM at Alcohol dehydrogenase 1A; 11 µM in assay [3]; 12 µM at Alcohol dehydrogenase 1C; 3 µM on Alcohol dehydrogenase.
